The text below walks through data of ChEMBL document CHEMBL4354848, “Molecular Design and Synthesis of Ivermectin Hybrids Targeting Hepatic and Erythrocytic Stages of Plasmodium Parasites” (J Med Chem, 2020).

Activity calls are given as the source filed them. The rule behind the calls is not given here.

Series [1] deals with Plasmodium falciparum. The series can be described thus: Antiplasmodial activity against chloroquine-sensitive ring-stage synchronized cultures of Plasmodium falciparum NF54 incubated for 48 hrs by SYBR green I dye based flow cytometry. Type of series: functional, organism-based. In short, it runs like this: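 Ring-stage synchronized PfNF54 cultures (2.5% hematocrit, ~1% parasitemia) exposed to compounds or DMSO vehicle for 48 h at 37 °C under 5% CO2/5% O2. Stocks in DMSO diluted in RPMI 1640-based medium with Albumax, HEPES, hypoxanthine. ~800 000 cells stained with SYBR green I for 20 min in the dark; ~100,000 events counted by flow cytometry. Triplicates, at least three experiments.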
Background: Flow cytometry measures light scatter and fluorescence of single cells or particles in a stream.

Series [2] concerns Plasmodium falciparum. The series can be described thus: Potency index, ratio of ivermectin IC50 to test compound IC50 for antiplasmodial activity against chloroquine-sensitive ring-stage synchronized cultures of Plasmodium falciparum NF54. Type of series: functional.
In series [3] the test system is Plasmodium berghei. The series can be described thus: Antiplasmodial activity against luciferase expressing Plasmodium berghei sporozoites infected in human HuH7 cells assessed as reduction in parasite load at 1 to 10 uM preincubated for 1 hr followed by parasite infection and measured after 46 hrs by bioluminescence assay. The class given is functional, organism-based. In short, it runs like this:
(§1)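 Huh7 hepatoma cells seeded at 1x10^4/well, left overnight at 37 °C, 5% CO2. Serial dilutions from 10 mM DMSO stocks in medium with gentamicin and amphotericin B added 1 h before 1x10^4 firefly luciferase-expressing P. berghei sporozoites from An. stephensi salivary glands. Spin 1800 xg for 5 min, then culture. Parasite load read by bioluminescence. DMSO and atovaquone as controls. IC50 from nonlinear regression of normalized curves.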

Series [4] has as its system Huh-7. Kind of series: Cytotoxicity against human HuH7 cells infected with luciferase expressing Plasmodium berghei sporozoites assessed as reduction in cell viability preincubated for 1 hr followed by parasite infection and measured after 48 hrs by alamar blue assay. Type of series: cell-based. As to conditions: huh-7, 46 h, in the assay text read “46 hrs” for “48 hrs”. In short, it runs like this:
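Huh7 cells were pre-treated for 1 h with serial dilutions from 10 mM DMSO stocks, then infected with luciferase-expressing P. berghei sporozoites and spun at 1800 xg for 5 min. Cultures were kept at 37 °C, 5% CO2. Viability was read by Alamar Blue added at 46 h post infection, following the manufacturer's instructions.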
(Alamar Blue is a resazurin reagent that responds to reducing activity.)

In series [5] the test system is Plasmodium berghei. The series can be described thus: Antiplasmodial activity against luciferase expressing Plasmodium berghei sporozoites infected in human HuH7 cells assessed as reduction in parasite load preincubated for 1 hr followed by parasite infection and measured after 46 hrs by bioluminescence assay. Type of series: functional, organism-based. In short, it runs like this:
as §1

In series [6] the test system is Anopheles stephensi. Kind of series: Insecticidal activity against compound treated Balb/c mouse blood fed Anopheles stephensi assessed as effect on mosquito survival at 1 mg/kg, po administered via gavage 24 hrs prior to blood feed for 20 mins under dark condition and measured daily up to 14 days post blood feed. Type of series: functional, organism-based. In short, it runs like this: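 Balb/c mice (6-8 weeks) received a single oral dose of 1 mg/kg as a suspension in sunflower oil. Controls got DMSO in sunflower oil. At 24 h, ~30 mosquitoes per mouse fed for ~20 min in the dark. Blood ingestion was confirmed visually, and survival was scored daily up to 14 days.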

The test system of series [7] is Plasmodium berghei. Kind of series: Potency index, ratio of ivermectin IC50 to test compound IC50 for antiplasmodial activity against luciferase expressing Plasmodium berghei sporozoites infected in human HuH7 cells. Type of series: functional.
Where [8] appears, read: Plasmodium falciparum, NF54, 48 h, read-out: IC50.

One may read the IC50 as the midpoint of a concentration-inhibition curve. Consider `CCOC(=O)c1c(C)nc(OCc2cn(CC(=O)O[C@@H]3/C(C)=C/C[C@@H]4C[C@@H](C[C@]5(CC[C@H](C)[C@@H]([C@@H](C)CC)O5)O4)OC(=O)[C@@H]4C=C(C)[C@@H](O)[C@H]5OC/C(=C\C=C\[C@@H]3C)[C@]54O)nn2)nc1-c1ccccc1`, for which the IC50 in series [1] (setting [8]) was determined as 110 nM; in series [5] (Plasmodium berghei, Huh-7), 990 nM. In addition, in series [2], the “Ratio IC50” value came to 11. In series [3], the outcome was Active. Also, the Activity entry in series [4] was “Non-Toxic”.
`CC[C@H](C)[C@H]1O[C@]2(CC[C@@H]1C)C[C@@H]1C[C@@H](C/C=C(\C)[C@@H](OC(=O)Cn3cc(COc4nc(C)c(C(=O)OC(C)C)c(-c5cccc([N+](=O)[O-])c5)n4)nn3)[C@@H](C)/C=C/C=C3\CO[C@@H]4[C@H](O[Si](C)(C)C(C)(C)C)C(C)=C[C@@H](C(=O)O1)[C@]34O)O2`: the result in series [3] was inactive. For the same compound, the Activity entry in series [4] is on record as “Non-Toxic”.
Take IVERMECTIN [listing 1 of 2 here]: the 50% inhibitory concentration (IC50) in series [1] (read-out: IC50) came out at 520 nM; in series [5], 1640 nM.
Regarding IVERMECTIN [listing 2 of 2 here], the outcome in series [6] was Active.
In the case of `O=C1C(O)=C([C@H]2CC[C@H](c3ccc(Cl)cc3)CC2)C(=O)c2ccccc21` [ATOVAQUONE], in series [5] (Plasmodium berghei, Huh-7), the half-inhibitory concentration (IC50) came to 0.7 nM.
Regarding `CCOC(=O)c1c(C)nc(OCc2cn(CC(=O)O[C@@H]3/C(C)=C/C[C@@H]4C[C@@H](C[C@]5(CC[C@H](C)[C@@H]([C@@H](C)CC)O5)O4)OC(=O)[C@@H]4C=C(C)[C@@H](O)[C@H]5OC/C(=C\C=C\[C@@H]3C)[C@]54O)nn2)nc1-c1cc(OC)c(OC)cc1[N+](=O)[O-]`, the result in series [6] was inactive. The half-maximal inhibitory concentration (IC50) in series [1] (setting [8]) was 50.2 nM; in series [5] (Plasmodium berghei, Huh-7), 503 nM. Also, the results for the “Ratio IC50” value in series [2] and in series [7] were 5 and 3, respectively. Moreover, the result in series [3] was Active. For the same compound, the Activity entry in series [4] is reported as “Non-Toxic”.
`CC[C@H](C)[C@H]1O[C@]2(CC[C@@H]1C)C[C@@H]1C[C@@H](C/C=C(\C)[C@@H](OC(=O)Cn3cc(COc4nc(C)c(C(=O)OC(C)C)c(-c5cccc([N+](=O)[O-])c5)n4)nn3)[C@@H](C)/C=C/C=C3\CO[C@@H]4[C@H](O)C(C)=C[C@@H](C(=O)O1)[C@]34O)O2`: the IC50 is 161 nM in series [1] (setting [8]) and 911 nM in series [5] (Plasmodium berghei, Huh-7). In series [2], the “Ratio IC50” value stood at 3. For the same compound, the result in series [3] was Active. Also, in series [4], the Activity entry is “Non-Toxic”.
Regarding `CC[C@H](C)[C@H]1O[C@]2(CC[C@@H]1C)C[C@@H]1C[C@@H](C/C=C(\C)[C@@H](O)[C@@H](C)/C=C/C=C3\CO[C@@H]4[C@H](O)C(C)=C[C@@H](C(=O)O1)[C@]34O)O2` [IVM AGLYCONE], the result in series [6] was inactive. Further, the IC50 entry in series [1] was “Not Active”; in series [5] (Plasmodium berghei, Huh-7) it was 4560 nM. The outcome in series [3] was Active. Besides, the Activity result in series [4] is on record as “Non-Toxic”.
